ChEMBL document CHEMBL1125078, “Synthesis and evaluation of novel electrophilic nitrofuran carboxamides and carboxylates as radiosensitizers and bioreductively activated cytotoxins” (1990)

Experiments:
[1] = Differential toxicity expressed as the ratio of C50 (air) to C50 (nitrogen); assay type: functional
Procedure, shortened: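 Differential toxicity = C50(air)/C50(N2), with each C50 from the MTT assay on V79-379A cells under air or nitrogen; mean of at least three experiments.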

[2] = system: V79-379A (Chinese hamster lung fibroblasts); assay: Cytotoxicity in air (MMT assay).
[3] = Molar concentration required to give a sensitizer enhancement ratio of 1.6 in hypoxic […] (V79) cells.; assay type: functional, Cricetulus griseus
Procedure, shortened: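 Hypoxic Chinese hamster V79-379A cells irradiated in vitro with compound present; C1.6 = molar concentration of compound giving a sensitizer enhancement ratio of 1.6.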

[4] = system: V79-379A (Chinese hamster lung fibroblasts); assay: Cytotoxicity in nitrogen (MMT assay).
[5] = Compound was tested for persistent physical or behavioral effects in C3H/He mice; assay type: functional, Mus musculus
Procedure, shortened: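 Toxicity screen in C3H/He mice: single injection as PBS (pH 7.3) solution or suspension, 0.5 or 1.0 mL per 25 g body weight, doses raised until solubility or toxicity limited; animals watched for acute, severe or persistent physical or behavioural changes (e.g. piloerection, respiration rate, locomotor activity for about 1 h).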

**Q.** What does the source list for C=CCNC(=O)/C=C/c1ccc([N+](=O)[O-])o1?
**A.** d tox [1]: 2.4; C50 [2]: 0.06 mM; C1.6 [3]: 0.03 mM; C50 [4]: 0.025 mM

**Q.** For Cc1oc([N+](=O)[O-])cc1C(=O)NCC1CO1 (configuration not stated), which d tox [1] is on record?
**A.** Its d tox is 1.

**Q.** And the C50 [2]?
**A.** Its C50 is 0.1 mM.

**Q.** And the C1.6 [3]?
**A.** Its C1.6 is 0.04 mM.

**Q.** What about the C50 [4] of the same molecule?
**A.** Its C50 is 0.1 mM.

**Q.** Which results are given for COCC(O)Cn1ccnc1[N+](=O)[O-] (configuration not stated) [MISONIDAZOLE]?
**A.** d tox [1]: 11.3; C50 [2]: 45 mM; C1.6 [3]: 0.3 mM; C50 [4]: 4 mM

**Q.** Which results are given for O=[N+]([O-])c1nccn1CC(O)CN1CC1 (configuration not stated)?
**A.** d tox [1]: 66.6; C50 [2]: 0.3 mM; C1.6 [3]: 0.1 mM; C50 [4]: 0.0045 mM

**Q.** With C=CCNC(=O)c1ccc([N+](=O)[O-])o1 as the molecule, how does the d tox [1] read?
**A.** Its d tox is 1.8.

**Q.** And the C50 [2]?
**A.** The C50 was 0.08 mM.

**Q.** What about the C1.6 [3] of the same molecule?
**A.** The C1.6 was 0.05 mM.

**Q.** And the C50 [4]?
**A.** The C50 was 0.045 mM.

**Q.** For C[C@@H]1[C@H](C)N1CC(O)CNC(=O)c1ccc([N+](=O)[O-])o1 (some centres not stated), which d tox [1] is on record?
**A.** Its d tox is 3.

**Q.** What about the C50 [2] of the same molecule?
**A.** Its C50 is 0.06 mM.

**Q.** What about the C1.6 [3] of the same molecule?
**A.** The C1.6 was 0.05 mM.

**Q.** And the C50 [4]?
**A.** The C50 was 0.02 mM.

**Q.** Which d tox [1] does the source give for Br.O=[N+]([O-])c1nccn1CC(O)CNCCBr (configuration not stated) here?
**A.** Its d tox is 25.6.

**Q.** And the C50 [2]?
**A.** Its C50 is 2.3 mM.

**Q.** And the C1.6 [3]?
**A.** Its C1.6 is 0.1 mM.

**Q.** And the C50 [4]?
**A.** Its C50 is 0.09 mM.

**Q.** With C[C@@H]1[C@H](C)N1CC(O)CNC(=O)C1OC1c1ccc([N+](=O)[O-])o1 (some centres not stated) as the molecule, how does the d tox [1] read?
**A.** The d tox was 1.

**Q.** What about the C50 [2] of the same molecule?
**A.** The C50 was 0.012 mM.

**Q.** And the C1.6 [3]?
**A.** Its C1.6 is 0.025 mM.

**Q.** What about the C50 [4] of the same molecule?
**A.** The C50 was 0.012 mM.

**Q.** With O=C(NCC1CO1)c1ccc([N+](=O)[O-])o1 (configuration not stated) as the molecule, how does the d tox [1] read?
**A.** The d tox was 1.

**Q.** What about the C50 [2] of the same molecule?
**A.** Its C50 is 0.05 mM.

**Q.** And the C1.6 [3]?
**A.** Its C1.6 is 0.02 mM.

**Q.** And the Max dose [5]?
**A.** The Max dose was 50 mM/kg.

**Q.** And the C50 [4]?
**A.** Its C50 is 0.05 mM.

**Q.** For C=CCOC(=O)c1ccc([N+](=O)[O-])o1, which d tox [1] is on record?
**A.** The d tox was 4.

**Q.** And the C50 [2]?
**A.** Its C50 is 0.1 mM.

**Q.** What about the C1.6 [3] of the same molecule?
**A.** The C1.6 was 0.05 mM.

**Q.** What about the C50 [4] of the same molecule?
**A.** Its C50 is 0.025 mM.

**Q.** For C[C@@H]1[C@H](C)N1CC(O)CNC(=O)/C=C/c1ccc([N+](=O)[O-])o1 (some centres not stated), which d tox [1] is on record?
**A.** Its d tox is 1.8.

**Q.** What about the C50 [2] of the same molecule?
**A.** Its C50 is 0.07 mM.

**Q.** What about the C1.6 [3] of the same molecule?
**A.** Its C1.6 is 0.035 mM.

**Q.** What about the C50 [4] of the same molecule?
**A.** The C50 was 0.04 mM.

**Q.** Which results are given for Br.C[C@H](Br)[C@H](C)NCC(O)CNC(=O)c1ccc([N+](=O)[O-])o1 (some centres not stated)?
**A.** d tox [1]: 5.6; C50 [2]: 0.14 mM; C1.6 [3]: 0.03 mM; C50 [4]: 0.025 mM

**Q.** With CC1(C)CN1CC(O)CNC(=O)/C=C/c1ccc([N+](=O)[O-])o1 (configuration not stated) as the molecule, how does the d tox [1] read?
**A.** Its d tox is 4.5.

**Q.** What about the C50 [2] of the same molecule?
**A.** The C50 was 0.045 mM.

**Q.** And the C1.6 [3]?
**A.** The C1.6 was 0.008 mM.

**Q.** What about the C50 [4] of the same molecule?
**A.** The C50 was 0.01 mM.

**Q.** What does the source list for O=C(/C=C/c1ccc([N+](=O)[O-])o1)NCC1CO1 (configuration not stated)?
**A.** d tox [1]: 3; C50 [2]: 0.03 mM; C1.6 [3]: 0.008 mM; Max dose [5]: 25 mM/kg; C50 [4]: 0.01 mM

**Q.** What does the source list for CC(C)(CO)NC(=O)c1ccc([N+](=O)[O-])o1?
**A.** d tox [1]: 2.1; C50 [2]: 0.25 mM; C1.6 [3]: 0.05 mM; Max dose [5]: 100 mM/kg; C50 [4]: 0.12 mM

**Q.** With Br.NC(=O)N/N=C/c1ccc([N+](=O)[O-])o1 as the molecule, how does the d tox [1] read?
**A.** The d tox was 8.5.

**Q.** And the C50 [2]?
**A.** Its C50 is 1.7 mM.

**Q.** What about the C1.6 [3] of the same molecule?
**A.** The C1.6 was 0.05 mM.

**Q.** And the C50 [4]?
**A.** The C50 was 0.2 mM.

**Q.** With CC1(C)CN1CC(O)CNC(=O)c1ccc([N+](=O)[O-])o1 (configuration not stated) as the molecule, how does the d tox [1] read?
**A.** Its d tox is 2.

**Q.** What about the C50 [2] of the same molecule?
**A.** Its C50 is 0.15 mM.

**Q.** What about the C1.6 [3] of the same molecule?
**A.** Its C1.6 is 0.04 mM.

**Q.** What about the C50 [4] of the same molecule?
**A.** The C50 was 0.075 mM.

**Q.** For CC1(C)CN1C(=O)c1ccc([N+](=O)[O-])o1, which d tox [1] is on record?
**A.** Its d tox is 1.

**Q.** And the C50 [2]?
**A.** The C50 was 0.18 mM.

**Q.** And the C1.6 [3]?
**A.** Its C1.6 is 0.1 mM.

**Q.** And the C50 [4]?
**A.** The C50 was 0.18 mM.

**Q.** Which d tox [1] does the source give for C=CCNC(=O)c1cc([N+](=O)[O-])c(C)o1 here?
**A.** Its d tox is 0.5.

**Q.** And the C50 [2]?
**A.** Its C50 is 0.015 mM.

**Q.** And the C50 [4]?
**A.** The C50 was 0.03 mM.

**Q.** Which d tox [1] does the source give for C=CCNC(=O)c1cc([N+](=O)[O-])oc1C here?
**A.** The d tox was 0.4.

**Q.** What about the C50 [2] of the same molecule?
**A.** Its C50 is 0.35 mM.

**Q.** And the C1.6 [3]?
**A.** Its C1.6 is 0.075 mM.

**Q.** What about the C50 [4] of the same molecule?
**A.** Its C50 is 0.8 mM.
